Data set [1] is described as follows: Displacement of HABA from avidin. In outline:
(§1)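 HABA competition in cuvettes. HABA/avidin complex formed at final avidin 7.6 μM and […], then competitors added at various concentrations. Absorbance read at 500 nm. Triplicate runs. % inhibition computed from absorbance with competitor against absorbance without competitor, each corrected for the blank without HABA/Av complex.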

Data set [2] in a line: Displacement of HABA from avidin at 31 uM. In short, it runs like this:
as §1

A short description of data set [3]: Binding affinity to avidin by thermal stability study. In short, it runs like this: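 Far-UV CD of avidin/ligand complexes. Thermal unfolding followed by the fall in dichroic signal at 225 nm over 25-95 °C. Settings: bandwidth 1 nm, response 0.5 s, data pitch 1 °C, slope 10 °C/min. Full spectrum (195-260 nm) recorded every 5 °C increment, each spectrum an average of three. Inflection point of the melting curve taken as the read-out.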

Another data set deals with Serum. As to the kind of experiment: Stability in normal mouse serum after 2 hrs. The format is ADME, cell-free. In short, it runs like this: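 Freshly collected normal mouse serum (50 μL) used as biotinidase source, mixed with sample and brought to 500 μL in 100 mM sodium acetate pH 5.5. Incubated at 37 °C for up to 2 h. Aliquots taken before and after incubation, diluted 10-fold in 0.08% TFA, then analysed by C18 RP-HPLC-ESI-MS (2-60% B over 20 min, 0.2 mL/min) for release of free biotin and recovery of parent.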

Molecules are shown by their SMILES. A value given as a limit tells only on which side of the number the result lay.

This passage reports Activity, inhibition and Stability results from ChEMBL document CHEMBL1156779, “Biotin derivatives carrying two chelating DOTA units. Synthesis, in vitro evaluation of biotinidases resistance, avidin binding, and radiolabeling tests” (J Med Chem, 2010).

Turning to `O=C(O)CN1CCN(CC(=O)O)CCN(CC(=O)NCCCCCCN(CCCCCCNC(=O)CN2CCN(CC(=O)O)CCN(CC(=O)O)CCN(CC(=O)O)CC2)CC(=O)NCCCCCCNCCCCC[C@@H]2SC[C@@H]3NC(=O)N[C@@H]32)CCN(CC(=O)O)CC1`, the Activity entry in data set [1] is “Dose-dependent effect”. The inhibition in data set [2] was found to be 64%.
Regarding `O=C(O)CN1CCN(CC(=O)O)CCN(CC(=O)NCCCN(CCCNC(=O)CN2CCN(CC(=O)O)CCN(CC(=O)O)CCN(CC(=O)O)CC2)CC(=O)NCCCCC(NC(=O)CCCC[C@@H]2SC[C@@H]3NC(=O)N[C@@H]32)C(=O)O)CCN(CC(=O)O)CC1` (stereo partly drawn), the Stability in data set [3] is > 95 °C. Moreover, the Activity result in data set [1] was “Dose-dependent effect”. This compound also yielded an inhibition in data set [2] of 95%.
`O=C(O)CCCC[C@@H]1SC[C@@H]2NC(=O)N[C@@H]21` yielded an inhibition in data set [2] of 100%.
Regarding `O=C(O)CN1CCN(CC(=O)O)CCN(CC(=O)NCCCN(CCCNC(=O)CN2CCN(CC(=O)O)CCN(CC(=O)O)CCN(CC(=O)O)CC2)CC(=O)Nc2ccc(C(=O)NCCCCC(NC(=O)CCCC[C@@H]3SC[C@@H]4NC(=O)N[C@@H]43)C(=O)O)cc2)CCN(CC(=O)O)CC1` (stereo partly drawn), the Stability in data set [3] is > 95 °C; in the data set with Serum it was “Stable”. Besides, the Activity entry in data set [1] is “Dose-dependent effect”. Also, the inhibition in data set [2] was 97%.
In data set [3], `O=C(O)CN1CCN(CC(=O)O)CCN(CC(=O)NCCCN(CCCNC(=O)CN2CCN(CC(=O)O)CCN(CC(=O)O)CCN(CC(=O)O)CC2)CC(=O)NCCCCCCNCCCCC[C@@H]2SC[C@@H]3NC(=O)N[C@@H]32)CCN(CC(=O)O)CC1` had a Stability of 90 °C. The Activity result in data set [1] is “Dose-dependent effect”. Also, the inhibition in data set [2] was determined as 66%.
